ChEMBL document CHEMBL4229333, “Effects of rigidity on the selectivity of protein kinase inhibitors” (Eur J Med Chem, 2018)

Assays:
[1] = target: Serine/threonine-protein kinase 24 (Homo sapiens) (UniProt Q9Y6E0); experiment: Inhibition of MST3 (unknown origin) at 1 uM by mobility shift microfluidics platform based assay relative to control
[2] = target: Protein kinase C beta type (Homo sapiens) (UniProt P05771); experiment: Inhibition of PKC-beta2 (unknown origin) at 1 uM by mobility shift microfluidics platform based assay relative to control
[3] = target: cAMP-dependent protein kinase catalytic subunit PRKX (Homo sapiens) (UniProt P51817); experiment: Inhibition of PRKX (unknown origin) at 1 uM by mobility shift microfluidics platform based assay relative to control
[4] = target: AMPK alpha2/beta1/gamma1 (Homo sapiens) (UniProt P54646+P54619+Q9Y478); experiment: Inhibition of AMP-A2B1G1 (unknown origin) at 1 uM by mobility shift microfluidics platform based assay relative to control; assay type: protein-complex assay
[5] = target: RAF proto-oncogene serine/threonine-protein kinase (Homo sapiens) (UniProt P04049); experiment: Inhibition of CRAF (unknown origin) at 1 uM by mobility shift microfluidics platform based assay relative to control
[6] = target: Mast/stem cell growth factor receptor Kit (Homo sapiens) (UniProt P10721); experiment: Inhibition of KIT (unknown origin) at 1 uM by mobility shift microfluidics platform based assay relative to control
[7] = target: Tyrosine-protein kinase receptor TYRO3 (Homo sapiens) (UniProt Q06418); experiment: Inhibition of TYRO3 (unknown origin) at 1 uM by mobility shift microfluidics platform based assay relative to control
[8] = target: Vascular endothelial growth factor receptor 1 (Homo sapiens) (UniProt P17948); experiment: Inhibition of FLT1 (unknown origin) at 1 uM by mobility shift microfluidics platform based assay relative to control
[9] = target: Maternal embryonic leucine zipper kinase (Homo sapiens) (UniProt Q14680); experiment: Inhibition of MELK (unknown origin) at 1 uM by mobility shift microfluidics platform based assay relative to control
[10] = target: Tyrosine-protein kinase Fyn (Homo sapiens) (UniProt P06241); experiment: Inhibition of FYN (unknown origin) at 1 uM by mobility shift microfluidics platform based assay relative to control
[11] = target: Serine/threonine-protein kinase 38-like (Homo sapiens) (UniProt Q9Y2H1); experiment: Inhibition of NDR2 (unknown origin) at 1 uM by mobility shift microfluidics platform based assay relative to control
[12] = target: cGMP-dependent protein kinase 2 (Homo sapiens) (UniProt Q13237); experiment: Inhibition of PRKG2 (unknown origin) at 1 uM by mobility shift microfluidics platform based assay relative to control
[13] = target: Serine/threonine-protein kinase B-raf (Homo sapiens, UniProt P15056, V600E); experiment: Inhibition of BRAF V600E mutant (unknown origin) after 20 mins by immunoblotting assay
[14] = target: Testis-specific serine/threonine-protein kinase 1 (Homo sapiens) (UniProt Q9BXA7); experiment: Inhibition of TSSK1 (unknown origin) at 1 uM by mobility shift microfluidics platform based assay relative to control
[15] = target: Tyrosine-protein kinase ABL2 (Homo sapiens) (UniProt P42684); experiment: Inhibition of ARG (unknown origin) at 1 uM by mobility shift microfluidics platform based assay relative to control
[16] = target: Fibroblast growth factor receptor 4 (Homo sapiens) (UniProt P22455); experiment: Inhibition of FGFR4 (unknown origin) at 1 uM by mobility shift microfluidics platform based assay relative to control
[17] = target: Death-associated protein kinase 3 (Homo sapiens) (UniProt O43293); experiment: Inhibition of DAPK3 (unknown origin) at 1 uM by mobility shift microfluidics platform based assay relative to control
[18] = target: Phosphorylase b kinase gamma catalytic chain, skeletal muscle/heart isoform (Homo sapiens) (UniProt Q16816); experiment: Inhibition of PHK-gamma1 (unknown origin) at 1 uM by mobility shift microfluidics platform based assay relative to control
[19] = target: Proto-oncogene tyrosine-protein kinase ROS (Homo sapiens) (UniProt P08922); experiment: Inhibition of ROS (unknown origin) at 1 uM by mobility shift microfluidics platform based assay relative to control
[20] = target: Vascular endothelial growth factor receptor 2 (Homo sapiens) (UniProt P35968); experiment: Inhibition of KDR (unknown origin) at 1 uM by mobility shift microfluidics platform based assay relative to control
[21] = target: Serine/threonine-protein kinase N1 (Homo sapiens) (UniProt Q16512); experiment: Inhibition of PKN1 (unknown origin) at 1 uM by mobility shift microfluidics platform based assay relative to control
[22] = target: MAP kinase-interacting serine/threonine-protein kinase 1 (Homo sapiens) (UniProt Q9BUB5); experiment: Inhibition of MKNK1 (unknown origin) at 1 uM by mobility shift microfluidics platform based assay relative to control
[23] = target: Serine/threonine-protein kinase Sgk1 (Homo sapiens) (UniProt O00141); experiment: Inhibition of SGK1 (unknown origin) at 1 uM by mobility shift microfluidics platform based assay relative to control
[24] = target: Tyrosine-protein kinase JAK1 (Homo sapiens) (UniProt P23458); experiment: Inhibition of JAK1 (unknown origin) at 1 uM by mobility shift microfluidics platform based assay relative to control
[25] = target: Serine/threonine-protein kinase 10 (Homo sapiens) (UniProt O94804); experiment: Inhibition of LOK (unknown origin) at 1 uM by mobility shift microfluidics platform based assay relative to control
[26] = target: Casein kinase I isoform gamma-2 (Homo sapiens) (UniProt P78368); experiment: Inhibition of CK1-gamma2 (unknown origin) at 1 uM by mobility shift microfluidics platform based assay relative to control
[27] = target: Serine/threonine-protein kinase PAK 2 (Homo sapiens) (UniProt Q13177); experiment: Inhibition of PAK2 (unknown origin) at 1 uM by mobility shift microfluidics platform based assay relative to control
[28] = target: MAP kinase-activated protein kinase 5 (Homo sapiens) (UniProt Q8IW41); experiment: Inhibition of PRAK (unknown origin) at 1 uM by mobility shift microfluidics platform based assay relative to control
[29] = target: Serine/threonine-protein kinase D3 (Homo sapiens) (UniProt O94806); experiment: Inhibition of PRKD3 (unknown origin) at 1 uM by mobility shift microfluidics platform based assay relative to control
[30] = target: Serine/threonine-protein kinase TAO2 (Homo sapiens) (UniProt Q9UL54); experiment: Inhibition of TAOK2 (unknown origin) at 1 uM by mobility shift microfluidics platform based assay relative to control
Caco-2 = experiment: Efflux ratio in human Caco2 cells in absence of P-gp inhibitor by LC-MS/MS analysis; assay type: ADME, cell-based
How it was run: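 Caco-2 bidirectional transport, with compound concentrations measured by LC-MS/MS. Efflux ratio was calculated as Papp(B−A)/Papp(A−B).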

[31] = target: Rho-associated protein kinase 1 (Homo sapiens) (UniProt Q13464); experiment: Inhibition of ROCK1 (unknown origin) at 1 uM by mobility shift microfluidics platform based assay relative to control
[32] = system: Leucine-rich repeat serine/threonine-protein kinase 2 (Homo sapiens), Q5S007 [G2019S]; experiment: Inhibition of LRRK2 G2019S mutant (unknown origin) at 1 uM by mobility shift microfluidics platform based assay relative to control

Serine/threonine-protein kinase 24 (Homo sapiens), sequence (Q9Y6E0 whole entry, looked up): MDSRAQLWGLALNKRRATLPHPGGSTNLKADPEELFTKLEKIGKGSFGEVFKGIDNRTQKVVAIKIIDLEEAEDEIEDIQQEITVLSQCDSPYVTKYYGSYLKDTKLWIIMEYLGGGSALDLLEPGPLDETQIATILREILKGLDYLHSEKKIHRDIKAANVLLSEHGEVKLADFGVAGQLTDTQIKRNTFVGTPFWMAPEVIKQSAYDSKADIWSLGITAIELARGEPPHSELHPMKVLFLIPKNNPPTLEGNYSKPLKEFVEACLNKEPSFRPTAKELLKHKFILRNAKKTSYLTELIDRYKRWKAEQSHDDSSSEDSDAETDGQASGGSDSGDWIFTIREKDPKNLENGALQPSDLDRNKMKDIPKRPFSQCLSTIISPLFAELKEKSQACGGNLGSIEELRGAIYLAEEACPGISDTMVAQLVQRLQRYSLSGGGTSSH
Tyrosine-protein kinase JAK1 (Homo sapiens), sequence (P23458 whole entry): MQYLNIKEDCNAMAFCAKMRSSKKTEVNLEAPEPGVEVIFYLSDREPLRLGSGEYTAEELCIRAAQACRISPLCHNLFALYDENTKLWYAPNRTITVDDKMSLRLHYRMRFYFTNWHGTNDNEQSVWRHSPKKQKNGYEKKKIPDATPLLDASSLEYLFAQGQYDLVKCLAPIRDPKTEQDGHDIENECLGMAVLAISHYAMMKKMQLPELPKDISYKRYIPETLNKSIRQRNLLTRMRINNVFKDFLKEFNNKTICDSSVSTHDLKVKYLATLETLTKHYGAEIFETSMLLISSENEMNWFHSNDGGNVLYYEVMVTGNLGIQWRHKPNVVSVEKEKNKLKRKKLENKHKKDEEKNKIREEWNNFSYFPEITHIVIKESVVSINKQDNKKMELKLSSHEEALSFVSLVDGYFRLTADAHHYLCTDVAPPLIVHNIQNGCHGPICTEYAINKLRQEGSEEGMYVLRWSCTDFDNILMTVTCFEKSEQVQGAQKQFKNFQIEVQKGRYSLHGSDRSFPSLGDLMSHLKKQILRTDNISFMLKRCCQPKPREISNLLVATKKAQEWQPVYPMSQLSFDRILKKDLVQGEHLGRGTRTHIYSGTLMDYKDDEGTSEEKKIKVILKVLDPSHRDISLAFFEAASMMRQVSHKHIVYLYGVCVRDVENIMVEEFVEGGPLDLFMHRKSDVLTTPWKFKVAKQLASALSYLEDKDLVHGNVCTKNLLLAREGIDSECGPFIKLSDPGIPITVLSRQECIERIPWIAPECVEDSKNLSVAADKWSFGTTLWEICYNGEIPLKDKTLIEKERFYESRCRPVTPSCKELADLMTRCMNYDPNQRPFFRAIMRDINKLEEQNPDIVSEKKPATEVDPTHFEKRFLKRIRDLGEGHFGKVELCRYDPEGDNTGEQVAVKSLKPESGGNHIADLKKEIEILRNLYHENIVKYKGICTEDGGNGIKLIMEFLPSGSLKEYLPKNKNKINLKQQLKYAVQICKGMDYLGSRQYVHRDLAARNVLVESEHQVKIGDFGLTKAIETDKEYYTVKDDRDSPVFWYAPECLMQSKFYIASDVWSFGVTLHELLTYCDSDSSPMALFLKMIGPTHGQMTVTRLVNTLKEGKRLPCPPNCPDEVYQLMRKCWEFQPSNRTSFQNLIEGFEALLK
AMPK alpha2/beta1/gamma1 (Homo sapiens), sequence (P54619 whole entry partner): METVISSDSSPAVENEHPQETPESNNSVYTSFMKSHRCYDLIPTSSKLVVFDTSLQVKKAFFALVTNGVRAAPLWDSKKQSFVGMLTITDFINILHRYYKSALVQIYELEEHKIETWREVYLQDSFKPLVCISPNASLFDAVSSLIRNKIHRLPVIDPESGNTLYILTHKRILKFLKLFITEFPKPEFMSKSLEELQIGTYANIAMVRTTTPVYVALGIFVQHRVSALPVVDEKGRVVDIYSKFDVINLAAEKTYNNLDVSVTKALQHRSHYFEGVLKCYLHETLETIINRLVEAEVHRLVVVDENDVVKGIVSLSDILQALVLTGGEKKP
AMPK alpha2/beta1/gamma1 (Homo sapiens), sequence (P54646 whole entry): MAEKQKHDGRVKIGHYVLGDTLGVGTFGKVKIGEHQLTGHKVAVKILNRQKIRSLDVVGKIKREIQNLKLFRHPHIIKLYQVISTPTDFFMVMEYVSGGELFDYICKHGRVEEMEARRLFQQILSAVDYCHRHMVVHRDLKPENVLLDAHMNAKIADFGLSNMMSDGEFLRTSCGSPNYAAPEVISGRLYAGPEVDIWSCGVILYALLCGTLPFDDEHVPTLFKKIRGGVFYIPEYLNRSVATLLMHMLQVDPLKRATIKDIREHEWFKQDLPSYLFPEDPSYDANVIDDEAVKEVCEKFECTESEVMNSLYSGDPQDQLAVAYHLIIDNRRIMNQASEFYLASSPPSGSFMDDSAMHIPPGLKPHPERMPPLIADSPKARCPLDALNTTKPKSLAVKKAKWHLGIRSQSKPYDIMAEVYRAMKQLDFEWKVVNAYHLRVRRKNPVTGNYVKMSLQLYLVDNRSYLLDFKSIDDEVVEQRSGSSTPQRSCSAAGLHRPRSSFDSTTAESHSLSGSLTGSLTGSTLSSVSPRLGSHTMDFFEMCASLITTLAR
AMPK alpha2/beta1/gamma1 (Homo sapiens), sequence (Q9Y478 2-270 partner limits assumed): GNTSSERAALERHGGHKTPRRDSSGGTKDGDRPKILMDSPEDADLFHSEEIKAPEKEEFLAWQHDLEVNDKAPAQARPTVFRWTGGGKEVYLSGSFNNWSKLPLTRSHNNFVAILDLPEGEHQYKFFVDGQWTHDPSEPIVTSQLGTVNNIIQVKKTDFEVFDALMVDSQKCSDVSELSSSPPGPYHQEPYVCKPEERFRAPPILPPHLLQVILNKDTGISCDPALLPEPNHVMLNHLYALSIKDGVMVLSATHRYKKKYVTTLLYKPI
Serine/threonine-protein kinase TAO2 (Homo sapiens), sequence (Q9UL54 whole entry): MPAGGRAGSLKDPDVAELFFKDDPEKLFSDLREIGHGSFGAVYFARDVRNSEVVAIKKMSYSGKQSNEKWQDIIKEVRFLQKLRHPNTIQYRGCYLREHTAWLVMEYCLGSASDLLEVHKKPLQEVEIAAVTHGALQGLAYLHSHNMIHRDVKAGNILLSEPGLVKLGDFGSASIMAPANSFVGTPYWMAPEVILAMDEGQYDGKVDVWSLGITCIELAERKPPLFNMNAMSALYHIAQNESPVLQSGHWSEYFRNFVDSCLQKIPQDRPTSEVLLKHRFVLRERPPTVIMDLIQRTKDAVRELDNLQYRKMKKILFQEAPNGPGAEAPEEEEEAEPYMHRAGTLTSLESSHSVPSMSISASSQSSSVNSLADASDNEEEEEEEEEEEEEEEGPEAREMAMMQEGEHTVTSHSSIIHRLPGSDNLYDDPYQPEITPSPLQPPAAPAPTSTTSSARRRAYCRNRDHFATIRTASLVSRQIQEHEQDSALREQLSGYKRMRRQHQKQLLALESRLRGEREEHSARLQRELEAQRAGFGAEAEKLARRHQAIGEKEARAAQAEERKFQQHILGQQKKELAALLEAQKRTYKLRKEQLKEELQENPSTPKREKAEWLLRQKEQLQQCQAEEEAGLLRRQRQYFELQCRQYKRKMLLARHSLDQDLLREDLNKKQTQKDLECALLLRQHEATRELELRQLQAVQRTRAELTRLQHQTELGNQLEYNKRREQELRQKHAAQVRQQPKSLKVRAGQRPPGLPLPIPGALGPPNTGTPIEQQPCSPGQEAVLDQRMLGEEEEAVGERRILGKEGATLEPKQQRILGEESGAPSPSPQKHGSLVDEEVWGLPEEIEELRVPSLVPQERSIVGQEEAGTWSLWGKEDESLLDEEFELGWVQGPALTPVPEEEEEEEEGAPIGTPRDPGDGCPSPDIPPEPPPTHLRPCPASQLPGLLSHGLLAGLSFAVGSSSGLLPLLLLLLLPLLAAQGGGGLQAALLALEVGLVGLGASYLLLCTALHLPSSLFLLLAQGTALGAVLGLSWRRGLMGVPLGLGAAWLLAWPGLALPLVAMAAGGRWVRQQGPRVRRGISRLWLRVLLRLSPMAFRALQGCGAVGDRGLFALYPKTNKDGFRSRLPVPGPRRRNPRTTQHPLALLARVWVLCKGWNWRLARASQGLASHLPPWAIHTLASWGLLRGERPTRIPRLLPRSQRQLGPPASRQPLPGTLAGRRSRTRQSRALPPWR
cGMP-dependent protein kinase 2 (Homo sapiens), sequence (Q13237 whole entry): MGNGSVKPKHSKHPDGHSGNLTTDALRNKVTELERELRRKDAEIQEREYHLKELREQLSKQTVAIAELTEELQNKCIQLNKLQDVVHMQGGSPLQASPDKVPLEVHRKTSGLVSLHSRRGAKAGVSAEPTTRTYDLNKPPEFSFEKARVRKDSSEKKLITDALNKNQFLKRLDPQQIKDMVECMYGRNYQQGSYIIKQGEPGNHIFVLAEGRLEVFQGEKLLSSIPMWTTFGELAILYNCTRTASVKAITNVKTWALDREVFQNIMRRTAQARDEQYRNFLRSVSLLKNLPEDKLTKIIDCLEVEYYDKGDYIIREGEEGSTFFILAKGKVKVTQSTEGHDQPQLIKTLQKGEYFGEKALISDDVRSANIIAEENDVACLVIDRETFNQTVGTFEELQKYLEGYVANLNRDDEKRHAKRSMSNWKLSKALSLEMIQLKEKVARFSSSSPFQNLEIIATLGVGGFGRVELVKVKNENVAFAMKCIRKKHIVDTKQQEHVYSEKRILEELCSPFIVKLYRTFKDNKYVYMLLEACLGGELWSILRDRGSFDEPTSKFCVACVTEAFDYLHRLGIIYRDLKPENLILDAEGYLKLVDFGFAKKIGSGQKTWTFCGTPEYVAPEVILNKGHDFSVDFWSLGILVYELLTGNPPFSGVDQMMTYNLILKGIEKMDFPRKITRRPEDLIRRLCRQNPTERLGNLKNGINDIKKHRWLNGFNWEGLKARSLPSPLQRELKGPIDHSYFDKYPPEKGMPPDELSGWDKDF

SMILES | inhibition [1] | inhibition [2] | inhibition [3] | inhibition [4] | inhibition [5] | inhibition [6] | inhibition [7] | inhibition [8] | inhibition [9] | inhibition [10] | inhibition [11] | inhibition [12] | IC50 [13] | inhibition [14] | inhibition [15] | inhibition [16] | inhibition [17] | inhibition [18] | inhibition [19] | inhibition [20] | also measured
CC(C)n1nc(C#Cc2cccc3cc(-c4cccc(C(F)(F)F)c4)ncc23)c2c(N)ncnc21 | 3% | 5% | -4% | 1% | 101% | 97% | 2% | 89% | 2% | 85% | -1% | 9% | 65 nM | -1% | 94% | 62% | 11% | 10% | 5% | 98% | inhibition [21]: 6%; inhibition [22]: 2%; inhibition [23]: 0%; inhibition [24]: -3%; inhibition [25]: 59%; inhibition [26]: 2%; inhibition [27]: -2%; inhibition [28]: 7%; inhibition [29]: 1%; inhibition [30]: 17%; Ratio (Caco-2): 3.2; inhibition [31]: 1%; inhibition [32]: 3%
CC(C)n1nc(C#Cc2cccc(NC(=O)c3cccc(C(F)(F)F)c3)c2)c2c(N)ncnc21 | 0% | 2% | 2% | 3% | 118% | 98% | 67% | 99% | -3% | 101% | 1% | 24% | 4 nM | 0% | 99% | 89% | 11% | -3% | 18% | 109% | inhibition [21]: -2%; inhibition [22]: 0%; inhibition [23]: -1%; inhibition [24]: 97%; inhibition [25]: 97%; inhibition [26]: 1%; inhibition [27]: 1%; inhibition [28]: -1%; inhibition [29]: -1%; inhibition [30]: 17%; Ratio (Caco-2): 1.2; inhibition [31]: 5%; inhibition [32]: 36%
